# Measurements pooled from the literature.
# Protocols differ between the studies behind these lines.
# Target: Membrane-associated tyrosine- and threonine-specific cdc2-inhibitory kinase (PKMYT1, Homo sapiens, UniProt Q99640)
# One construct used (Q99640 1-499): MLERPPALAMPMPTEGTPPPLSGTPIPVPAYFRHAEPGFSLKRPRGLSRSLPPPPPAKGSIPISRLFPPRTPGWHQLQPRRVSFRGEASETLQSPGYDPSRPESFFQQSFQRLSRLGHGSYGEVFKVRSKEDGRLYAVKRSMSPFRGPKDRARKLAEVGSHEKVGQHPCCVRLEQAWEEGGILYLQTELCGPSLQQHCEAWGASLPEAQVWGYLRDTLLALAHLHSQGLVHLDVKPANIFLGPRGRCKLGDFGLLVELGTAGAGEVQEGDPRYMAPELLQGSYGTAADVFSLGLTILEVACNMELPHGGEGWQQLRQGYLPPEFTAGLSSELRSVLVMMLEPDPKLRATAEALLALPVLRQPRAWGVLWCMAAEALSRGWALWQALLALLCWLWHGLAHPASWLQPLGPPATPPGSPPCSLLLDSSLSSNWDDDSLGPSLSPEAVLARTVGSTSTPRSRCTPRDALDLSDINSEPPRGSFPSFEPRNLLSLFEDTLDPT
SMILES,assay,conditions,remaining binding
CN(C)c1nccc(-c2cnc3ncccn23)n1,binding,1 µM,88%
CCOC(=O)c1cc2cc(-c3cc(C(=O)NCc4ccc(C(=O)O)cc4)nn3C)ccc2[nH]1,"cell-free assay, competition with immobilised ligand",0.1 µM,100%
CC1CCCN1c1nccc(-c2cnn3ncccc23)n1 (centres unmarked),binding,1 µM,97%
CNC(=O)[C@@H]1CC[C@@H](n2c(-c3ccc4cnccc4c3)nc3ccc(C(=O)NCc4cccc(C(N)=O)c4)cc32)C1,"binding, competition with immobilised ligand",1 µM,100%
CN(C)c1ncc(F)c(-c2cnn3ncccc23)n1,binding,1 µM,97%
CN1CCN(c2cnc3c(C4CCN(C(=O)c5ccc(OC(F)(F)F)cc5N)CC4)ncnc3c2)CC1,"cell-free assay, competition with immobilised ligand",1 µM,100%
CCN1CCN(Cc2ccc(C(=O)Nc3ccc(C)c(Oc4ccc5c(c4)CC(=O)N5)c3)cc2C(F)(F)F)CC1,"binding, competition with immobilised ligand",1 µM,70%
CN(CCCC(F)(F)F)c1nccc(-c2cnn3ncccc23)n1,binding,1 µM,93%
Cc1cnc(Nc2ccc(C(=O)N3CCC(N4CCCC4)CC3)cc2)nc1-c1cc2ccccc2s1,"binding, competition with immobilised ligand",1 µM,80%
Cc1cnn2ncc(-c3ccnc(N(C)C)n3)c2c1,binding,1 µM,100%
O=C(Nc1ccc(Oc2ccc(F)cc2)cc1)N1CCc2ncccc2[C@H]1c1ccc(F)cc1,"cell-free assay, competition with immobilised ligand",1 µM,63%
N[C@H]1CCN(c2nccc(-c3cnn4ncccc34)n2)C1,binding,1 µM,91%
O=C(Nc1cccnn1)N1CC(C/C=C/c2cncc(Oc3ccc(C(F)(F)F)cn3)n2)C1,"cell-free assay, competition with immobilised ligand",1 µM,100%
FC(F)(F)Oc1cccc(-c2cnc3ccc(-c4ccncc4)nn23)c1,"cell-free assay, competition with immobilised ligand",5 µM,67%
O=C(NCCCN1CCOCC1)c1ccc(Nc2ncc(Cl)c(-c3ccc(Cl)s3)n2)cc1,"binding, competition with immobilised ligand",1 µM,100%
CCC(=O)N[C@@H]1CC[C@H](C(=O)N(C)c2ccc(-c3nc4ccccc4o3)cc2)C1,"cell-free assay, competition with immobilised ligand",1 µM,100%
COc1cnc(Nc2cccc(S(N)(=O)=O)c2)nc1N1CCN(c2ccccc2)C(=O)C1,"binding, competition with immobilised ligand",1 µM,86%
O=C(c1ccc(Nc2nccc(-c3cc4ccccc4s3)n2)cc1)N1CCC(N2CCCC2)CC1,"binding, competition with immobilised ligand",1 µM,70%
NS(=O)(=O)c1cc(NC(=O)Cc2ccccc2)ccc1Oc1cccc(Cl)c1,"cell-free assay, competition with immobilised ligand",1 µM,96%
O=C(NCC1CCOCC1)c1n[nH]cc1NC(=O)c1c(F)cccc1F,"binding, competition with immobilised ligand",1 µM,72%
